STEP block: inhibitors of human striatal-enriched phosphatase STEP; recombinant STEP, OMFP fluorogenic substrate, fluorescence; hit rate 0.25% among 360,000; inhibition, % at 20 µM;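 active means inhibition at 20 µM, scaled per plate between control wells, above about 37%, limit read from the data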;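 further: 0% = DMSO with enzyme and substrate and 100% = substrate only without enzyme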
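Material: STEP (striatal-enriched tyrosine phosphatase) enzyme, cell-free; Compound dosing: 20 µM single dose in 1% DMSO; Technique: fluorescence read at 480 nm ex / 540 nm em; Times: reaction 20 min, ambient temperature; Medium: 50 mM Bis-Tris pH 6.0 with 2.5 mM DTT and 0.005% Tween 20; Also added: OMFP at 25 µM.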
LMPTP block: LMPTP (human) inhibition; recombinant LMPTP-A, OMFP fluorogenic substrate, fluorescence intensity; inhibition, % at 20 µM; hit rate 0.22% among 360,000;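 active means compounds that cut the enzyme signal by at least half of the control window in the single-dose screen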;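 further: plate controls were DMSO wells with enzyme plus substrate for no effect and substrate without enzyme for full effect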
Target sequence (P24666 whole entry, looked up): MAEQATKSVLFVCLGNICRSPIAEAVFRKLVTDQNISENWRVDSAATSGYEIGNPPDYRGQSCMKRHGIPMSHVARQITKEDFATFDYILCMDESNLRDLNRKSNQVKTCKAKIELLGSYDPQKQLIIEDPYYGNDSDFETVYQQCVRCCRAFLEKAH
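Test system – LMPTP-A phosphatase enzyme · Quantity – 0.625 nM LMPTP-A final · Reagent – OMFP substrate, 400 µM final · Dosing – one test concentration per compound, 20 µM, with 3% DMSO overall · Timing – 50 min enzyme reaction at room temperature, protected from light · Detection – fluorescence intensity · Controls – substrate-only low control, DMSO enzyme-plus-substrate high control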
Scp-1 inhibitor: Scp-1 (human) phosphatase inhibition; inhibition, % at 20 µM; Q9GZU7; Recombinant Scp1, phosphopeptide, malachite green phosphate absorbance; hit rate 0.88% among 340,000; AID 493091;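 active means inhibition above about 50% at 20 µM, limit read from the data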;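 further: plate controls were DMSO wells with enzyme for no effect and wells lacking enzyme for full effect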
Target sequence (Q9GZU7 76-261 limits assumed): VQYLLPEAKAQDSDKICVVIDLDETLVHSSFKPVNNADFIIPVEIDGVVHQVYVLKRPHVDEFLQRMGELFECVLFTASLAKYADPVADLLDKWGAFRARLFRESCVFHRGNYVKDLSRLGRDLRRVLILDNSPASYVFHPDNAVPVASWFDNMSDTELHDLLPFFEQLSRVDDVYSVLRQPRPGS
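Test system: SCP-1 phosphatase catalytic domain, residues 76-261; measured by: colorimetric phosphate reagent with accelerator and stabiliser, absorbance at 630 nm; timing: enzyme reaction 45 min at room temperature, colour 5 min, stabilisation 30 min; also added: Phosphorylated 17-residue peptide substrate; compound dosing: one concentration, 20 µM, with 1.0% DMSO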
SUMO1-SIM PPI: modulators of human SUMO1-mediated protein-protein interactions | SUMO1 binding to a labelled peptide, TR-FRET, 1 h | inhibition, % at 20 µM | AID 602429 | hit rate 0.33% among 360,000 | P63165; in the data active means inhibition above about 37%
Target sequence (P63165 whole entry, looked up): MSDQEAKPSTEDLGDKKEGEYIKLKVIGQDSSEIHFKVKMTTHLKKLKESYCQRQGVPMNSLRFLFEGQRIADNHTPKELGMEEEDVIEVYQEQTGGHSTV
DNMT1 inh: inhibitors of human DNMT1; AID 588458; hit rate 0.83% among 360,000; P26358; inhibition (reported as % activation of signal), % at 10 µM; DNMT1 molecular beacon, Hinp1I cleavage, fluorescence; in the data active means inhibition above about 50%
Scp-1 conf: confirmation of human Scp-1 phosphatase inhibitors. shares compounds with Scp-1 inhibitor. recombinant SCP-1 catalytic domain, phosphate release, malachite green absorbance. inhibition, % at 20 µM. hit rate 61% among 2,500. AID 540281;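 further: plate controls were DMSO with enzyme for no effect and buffer wells lacking enzyme for full effect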
MG interference: colorimetric interference in Scp-1 counter-screen. Colorimetric interference counterscreen, malachite green absorbance 630 nm. shares compounds with Scp-1 inhibitor. 2,500 tested, under 10 active. apparent inhibition (interference), % at 20 µM. AID 540313;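 further: compounds added after enzyme reaction finished so only phosphate colour detection is probed; plate controls were DMSO wells with completed Scp-1 reaction for no effect and substrate wells lacking enzyme for full effect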
Scp-1 Tm shift: Scp-1 (human) binding by thermal shift | shares compounds with Scp-1 inhibitor | Recombinant SCP1, Sypro Orange thermal shift Tm | thermal shift relative to vanadate control, % at 40 µM | hit rate 25% among 1,500 | AID 540329;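 active means substances whose mean melting-temperature shift, as a percentage of the reference inhibitor's shift, reaches about 5.3%, limit read from the data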;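 further: 0% = Tm of DMSO wells and 100% = Tm with sodium orthovanadate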
DNMT1 interf DR: beacon fluorescence artifact, dose response counter-screen | IC50, µM | molecular beacon fluorescence, spectral interference counter-screen | 200 tested, under 10 active | shares compounds with DNMT1 inh; call rule not given here
DNMT1 confirm: confirmation of human DNMT1 inhibitors; hit rate 8% among 2,300; shares compounds with DNMT1 inh; inhibition, % at 10 µM; AID 602385; DNMT1 molecular beacon HinP1I cleavage, fluorescence;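 active means average inhibition of at least 30% in the single-concentration confirmation test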
DNMT1 interf: shows spectral interference in the DNMT1 beacon assay; shares compounds with DNMT1 inh; DNMT1 molecular beacon spectral interference counterscreen, fluorescence 485/520; activation (fluorescence interference), % at 10 µM; hit rate 1% among 2,300; AID 602387;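 active means activation of at least 30% at 10 µM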;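 further: DNMT1 catalytic domain with a HinP1I cleavage step and a FAM/dabcyl DNA beacon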
Starred values were filed as active, the others as inactive; · = no result shown. Hits are enriched below; roughly 1.8% of the tested compounds scored in any of these assays.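 How the source made its calls, unless noted: active means inhibition of at least 30% at 20 µM; inactive means the rest.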

SMILES	STEP block	LMPTP block	Scp-1 inhibitor	SUMO1-SIM PPI	DNMT1 inh	Scp-1 conf	MG interference	Scp-1 Tm shift	DNMT1 confirm	DNMT1 interf	others
Fc1ccccc1COc1ccc(Br)cc1CNCC1CCCO1 (configuration not stated)	-4	1	1	3	6	·	·	·	·	·
Cc1ccc(C)c(NC(=O)CN(C)C(=O)c2cccc(-n3cccc3)c2)c1	4	8	79*	15	94*	58*	-21	-8	9	2
O=C(N/N=C/C=C\c1ccccc1[N+](=O)[O-])c1cc(-c2ccc3ccccc3c2)n[nH]1	30	42	96*	-1	68*	86*	-4	2	4	-4
O=C(COC(=O)c1cncc(Br)c1)NCc1ccco1	14	9	88*	63*	102*	54*	-20	-10	5	3
CCc1ccc(-c2cc(C(=O)O)c3ccccc3n2)s1	1	0	-4	-8	-1	·	·	·	·	·
CN(CC(=O)Nc1ccc(F)cc1)C(=O)COC(=O)c1cc(S(=O)(=O)N(C)C)ccc1N1CCCC1	2	1	-4	3	-2	·	·	·	·	·
O=C(CSc1n[nH]c(-c2ccccc2)n1)NC(=O)NCc1ccco1	6	17	68*	14	65*	55*	-11	1	2	1
O=C1CC(=O)NC(SCC(=O)Nc2ccccc2[N+](=O)[O-])=N1	21	7	77*	12	64*	67*	-12	13*	33*	3	DNMT1 interf DR=>99
Cc1ccc(NC(=O)CN2C(=O)N/C(=C/c3cc(C)n(-c4cccc(C(=O)O)c4)c3C)C2=O)cc1	18	7	59*	30	84*	66*	-10	6.9*	10	-1
Cc1ccc(NC(=O)CCn2c(=O)c3cccn3c3ccccc32)cc1C	-4	2	-9	10	0	·	·	·	·	·
Cc1ccc(C)c(S(=O)(=O)Nc2ccc3oc(C)c(C(=O)O)c3c2)c1	64*	23	70*	51*	83*	64*	-13	12*	16	-1
O=C(Nc1ccc2c(c1)OCO2)c1cc2ncc(Br)cn2n1	12	36	57*	9	59*	66*	-5	1	0	-2
Cc1ccc(NC(=O)CN2C(=O)N/C(=C/c3ccco3)C2=O)cc1	5	45	76*	-4	85*	18	-19	·	2	-2
N#Cc1c(NC(=O)c2ccco2)sc2c1CCC2	22	24	63*	16	54*	56*	-15	-1	4	0
COc1ccc(OC)c(NC(=O)COC(=O)c2cc3c(s2)CCC3)c1	16	32	79*	7	89*	53*	-27	4	19	2
N#Cc1ccc(CNC(=O)N2CCOCC2)cc1	-2	-2	-4	2	0	·	·	·	·	·
Cc1ccc(OCC(=O)NC2CCCC(C)C2C)c([N+](=O)[O-])n1 (configuration not stated)	0	-1	-13	-24	1	·	·	·	·	·
Cc1ccccc1NC(=O)Cn1nnc(S(=O)(=O)c2ccc(C(C)(C)C)cc2)c1N	21	48	106*	10	61*	76*	-19	-29	-1	2
COc1ccc2c(c1)OC[C@H]1[C@H]2N2C(=O)CN(Cc3ccccc3)C(=O)[C@@]2(C)[C@H]1c1ccccc1	0	2	-6	-8	6	·	·	·	·	·
COc1ccc(Cc2c(-c3cccc(Cl)c3)nc3c(C)cc(Br)cn23)c(C)c1	3	-2	·	-22	-3	·	·	·	·	·
O=C(O)c1cc(S(=O)(=O)O)ccc1O	-2	-2	-12	1	2	·	·	·	·	·
COc1ccc(S(=O)(=O)N2CCOCC2)cc1NC(=O)c1cccc(-n2cccc2)c1	0	13	58*	23	73*	-7	-18	·	0	-5
C=CCOc1ccc(C=NNc2ccc(S(=O)(=O)Nc3ccccc3C(=O)O)cc2[N+](=O)[O-])cc1OC	100*	100*	71*	69*	90*	82*	-19	15*	110*	-12	DNMT1 interf DR=>99
CCN(CC)c1ncnc2c1ncn2[C@H]1CN(Cc2ccccc2)C[C@@H](COC(C)=O)O1	3	0	·	-1	15	·	·	·	·	·
Cc1cccc(C(=O)N[C@H](C(=O)OCc2cc(=O)n3c(n2)sc2ccccc23)C(C)C)c1	9	23	72*	8	98*	50*	-22	2	3	1
SMILES	STEP block	LMPTP block	Scp-1 inhibitor	SUMO1-SIM PPI	DNMT1 inh	Scp-1 conf	MG interference	Scp-1 Tm shift	DNMT1 confirm	DNMT1 interf	others
Cc1nnc(SCC2=C(C(=O)O)N3C(=O)C(NC(=O)Cn4nc(C(F)F)c(Cl)c4C)C3SC2)s1 (configuration not stated)	7	2	42	16	0	·	·	·	·	·
CCn1c(SCC(=O)N/N=C/C=C/c2ccco2)nnc1-c1ccccc1	0	-1	24	9	11	·	·	·	·	·
CCc1nc2ccc(C(=O)Nc3cccc(OCC(=O)N(C)C)c3)cn2c1N(C)Cc1ccc(OC)cc1	0	1	·	-3	0	·	·	·	·	·
COc1ccc(C(=O)N/N=C/c2ccc(OC(=O)c3cccc4ccccc34)c([N+](=O)[O-])c2)cc1	7	7	92*	-16	53*	65*	-25	6.6*	5	0
CC1(CC(=O)N/N=C/c2cc([N+](=O)[O-])c(O)cc2O)OCCO1	14	69*	69*	-14	69*	64*	-4	6.1*	2	-3
Cc1ccc(CN2C(=O)C(F)(F)Oc3ccc(C)cc32)cc1	0	1	·	1	5	·	·	·	·	·
COc1cc(NC(=O)c2noc3c2CCC3)c(OC)cc1Cl	11	4	72*	7	101*	70*	-13	3	11	2
COC(=O)C1=COC(OC2OC(CO)C(O)C(O)C2O)C2C1C=CC2(O)CO (configuration not stated)	14	6	58*	19	90*	34*	-11	-6	3	-1

Screening results as filed in PubChem BioAssay.
